Here are results for ten compounds from ChEMBL document CHEMBL3232876, “Novel R-(+)-limonene-based thiosemicarbazones and their antitumor activity against human tumor cell lines” (Eur J Med Chem, 2014).

For one data set, the system named is U-251. Briefly: Growth inhibition of human U251 cells after 48 hrs by sulforhodamine B assay. In kind it is functional. Conditions: U-251, 48 h. The gist of the method:
(§1)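 Tumour lines from NCI and Vero from the Rio de Janeiro Cell Bank, grown in RPMI 1640 with 5% fetal bovine serum, with penicillin:streptomycin added to experimental cultures. Each compound was tested at four 10-fold dilutions; sulforhodamine B staining at time zero and 48 h. Proliferation was calculated against T0 and drug-free controls, and GI50 came from sigmoidal regression of the concentration-response curves. Representative experiment in triplicate.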
(In general: Sulforhodamine B stains cellular protein and so reports cell mass.)

The subject of the next data set is MCF7. The data set can be described thus: Growth inhibition of human MCF7 cells after 48 hrs by sulforhodamine B assay. Format: functional. Conditions: MCF7, 48 h. The gist of the method: as §1
The nature of data set [1]: Growth inhibition of human NCI-ADR-RES cells after 48 hrs by sulforhodamine B assay. Format: functional. Put shortly:
as §1

The test system of the next data set is NCI-H460. Briefly: Growth inhibition of human NCI-H460 cells after 48 hrs by sulforhodamine B assay. Format: functional. Conditions: NCI-H460, 48 h. The gist of the method: as §1
In a further data set the test system is 786-0. Briefly: Growth inhibition of human 786-0 cells after 48 hrs by sulforhodamine B assay. Format: functional. The settings on record: 786-0, 48 h. The gist of the method: as §1
A further data set has as its system PC-3. Briefly: Growth inhibition of human PC3 cells after 48 hrs by sulforhodamine B assay. Format: functional. Conditions: PC-3, 48 h. The gist of the method: as §1
A short description of data set [2]: Growth inhibition of human OVCAR3 cells after 48 hrs by sulforhodamine B assay. The settings on record: OVCAR-3, 48 h. Format: functional. Put shortly: as §1
The next data set relates to HT-29. Briefly: Growth inhibition of human HT-29 cells after 48 hrs by sulforhodamine B assay. Format: functional. The settings on record: HT-29, 48 h. Put shortly:
as §1

The subject of a further data set is K562. Briefly: Growth inhibition of human K562 cells after 48 hrs by sulforhodamine B assay. Format: functional. Conditions: K562, 48 h. Put shortly: as §1
Data set [3] can be described thus: (§2) Growth inhibition of African green monkey Vero cells after 48 hrs by sulforhodamine B assay. In kind it is cell-based. Conditions: chlorocebus sabaeus, Vero cells. Put shortly: as §1
Another data set deals with Vero. Described as §2. In kind it is cell-based. The settings on record: chlorocebus sabaeus, vero, 48 h. The gist of the method: as §1
Data set [4] in a line: Growth inhibition of human UACC62 cells after 48 hrs by sulforhodamine B assay. Format: functional. The settings on record: UACC-62, 48 h. Put shortly: as §1

On to `CC1=CC[C@H](C(C)(C)N=C=S)CC1`, for which the GI50 with U-251 was 29.1 µM; with MCF7, 57.6 µM; in [1], more than 100 µM; with NCI-H460, more than 100 µM; with 786-0, more than 100 µM; in the data set with PC-3 it was more than 100 µM. Further, the GI50 in data set [2] is more than 100 µM; with HT-29, more than 100 µM; with K562, 4 µM. Besides, the TGI (with U-251; in the data set with MCF7; in data set [1]; with NCI-H460; in the data set with 786-0; with PC-3) was more than 100 µM in each case. The TGI (in data set [2]; in the data set on HT-29; in the data set with K562; with Vero) was more than 100 µM in each case. Further, the GI50 at 48 h in data set [3] was more than 100 µM.
As for `CC1=CC[C@H](C(C)(C)NC(=S)NN)CC1`, the GI50 in the data set with U-251 is 0.2 µM; with MCF7, 0.9 µM; in data set [1], 39.3 µM; in the data set with NCI-H460, 42 µM; in the data set on 786-0, more than 100 µM; in the data set with PC-3, 44.5 µM. Also, the figures for the GI50 (in data set [2]; in the data set with HT-29; in the data set on K562) were 41.9 µM, 60.1 µM and more than 100 µM, respectively. Moreover, the TGI was 10.1 µM in the data set on U-251; 46.7 µM with MCF7; more than 100 µM in [1]; more than 100 µM with NCI-H460; more than 100 µM with 786-0; more than 100 µM in the data set on PC-3. The TGI (in data set [2]; with HT-29; in the data set with K562; with Vero) was more than 100 µM in each case. The GI50 at 48 h in [3] was 49.5 µM.
Take `CC1=CC[C@H](C(C)(C)NC(=S)N/N=C/c2cccs2)CC1`: the GI50 worked out at 13.5 µM in the data set on U-251; 2.6 µM in data set [4]; 4.8 µM with MCF7; 13.6 µM in [1]; 10.8 µM with NCI-H460; 11.5 µM in the data set with 786-0. The GI50 in the data set on PC-3 worked out at 17.8 µM; in data set [2], 13.1 µM; with HT-29, 17.8 µM; in the data set on K562, 17.6 µM. Further, the TGI was 27.4 µM in the data set with U-251; 19 µM in data set [4]; 11.5 µM with MCF7; 41 µM in data set [1]; 20.8 µM in the data set with NCI-H460; 26.7 µM in the data set with 786-0. The TGI in the data set on PC-3 was 62.8 µM; in data set [2], 35.1 µM; with HT-29, 57.8 µM; in the data set with K562, more than 100 µM; in the data set with Vero, 13.4 µM. Besides, in data set [3], the GI50 at 48 h came out at 10.1 µM.
For the compound `COc1ccc(/C(C)=N/NC(=S)NC(C)(C)[C@H]2CC=C(C)CC2)cc1`, the GI50 in the data set on U-251 is 43.4 µM; in data set [4], 95.3 µM; in the data set on MCF7, 5 µM; in data set [1] it was more than 100 µM; with NCI-H460 it was 90.6 µM; in the data set on 786-0 it was more than 100 µM. Besides, the GI50 with PC-3 amounted to 83.6 µM; in [2] it was 74.9 µM; in the data set on HT-29, 18.7 µM; with K562, 54 µM. In addition, the TGI (with U-251; in data set [4]; in the data set on MCF7; in [1]; with NCI-H460; in the data set on 786-0) was more than 100 µM throughout. The concentration for total growth inhibition (TGI) (in the data set with PC-3; in data set [2]; in the data set with HT-29; in the data set on K562; in the data set on Vero) was more than 100 µM throughout. This compound also showed a GI50 at 48 h in data set [3] of more than 100 µM.
Turning to `C=C(C)[C@H]1CC=C(C)CC1` [D-LIMONENE], the GI50 (in the data set with U-251; in the data set on MCF7; in data set [1]; with NCI-H460; with 786-0; in the data set on PC-3) was more than 100 µM in each case. The GI50 is more than 100 µM in data set [2], more than 100 µM in the data set on HT-29 and 23.9 µM with K562. For the same compound, the TGI (in the data set on U-251; with MCF7; in data set [1]; with NCI-H460; with 786-0; in the data set on PC-3) was more than 100 µM in each case. Besides, the TGI (in data set [2]; in the data set with HT-29; with K562; in the data set on Vero) was more than 100 µM throughout. The compound also came in with a GI50 at 48 h in data set [3] of more than 100 µM.
As for `CC1=CC[C@H](C(C)(C)NC(=S)N/N=C/c2ccc(C)cc2)CC1`, the GI50 with U-251 stood at 89.2 µM; in data set [4], 75.9 µM; in the data set with MCF7, 15.2 µM; in data set [1], 78.5 µM; in the data set with NCI-H460 it was 75.7 µM; in the data set with 786-0, 87.2 µM. Further, the GI50 in the data set with PC-3 is less than 0.04 µM; in [2] it was 67.2 µM; with HT-29, 20.2 µM; in the data set with K562, 1.6 µM. Moreover, the TGI is more than 100 µM in the data set with U-251; more than 100 µM in data set [4]; 93.6 µM in the data set on MCF7; more than 100 µM in [1]; more than 100 µM in the data set on NCI-H460; more than 100 µM with 786-0. The TGI was 0.9 µM in the data set on PC-3; more than 100 µM in data set [2]; 94.5 µM with HT-29; 56.8 µM in the data set with K562; more than 100 µM with Vero. Moreover, halving of growth in [3] (GI50 at 48 h) required 81.4 µM.
For `CC1=CC[C@H](C(C)(C)NC(=S)N/N=C/c2ccc(O)cc2)CC1`, the GI50 with U-251 was more than 100 µM; in data set [4], more than 100 µM; with MCF7 it was more than 100 µM; in data set [1], 82.1 µM; in the data set with NCI-H460, more than 100 µM; in the data set with 786-0, more than 100 µM. In addition, the GI50 in the data set with PC-3 is 0.6 µM; in data set [2] it was more than 100 µM; in the data set on HT-29, more than 100 µM; in the data set on K562, more than 100 µM. In addition, the TGI (in the data set with U-251; in data set [4]; in the data set on MCF7; in data set [1]; in the data set on NCI-H460; in the data set on 786-0) was more than 100 µM each time. The TGI is 53.8 µM in the data set on PC-3; more than 100 µM in data set [2]; more than 100 µM with HT-29; more than 100 µM with K562; more than 100 µM with Vero. The same compound gave a GI50 at 48 h in [3] of more than 100 µM.
With `CC1=CC[C@H](C(C)(C)NC(=S)N/N=C(\C)c2ccccc2)CC1`, the GI50 was more than 100 µM in the data set on U-251; more than 100 µM in data set [4]; 20.7 µM with MCF7; more than 100 µM in data set [1]; more than 100 µM with NCI-H460; more than 100 µM in the data set with 786-0. For the same compound, the GI50 was more than 100 µM with PC-3, more than 100 µM in data set [2], 29.5 µM in the data set with HT-29 and more than 100 µM with K562. In addition, the TGI (in the data set with U-251; in data set [4]; in the data set with MCF7; in [1]; in the data set with NCI-H460; in the data set on 786-0) was more than 100 µM in each case. The TGI (with PC-3; in [2]; in the data set with HT-29; with K562; with Vero) was more than 100 µM each time. In data set [3], this compound yielded a GI50 at 48 h of more than 100 µM.
Take `CC1=CC[C@H](C(C)(C)NC(=S)N/N=C/c2ccccc2Cl)CC1`: the GI50 in the data set with U-251 was found to be 80.6 µM; in [4], 19.3 µM; in the data set with MCF7, 11 µM; in [1] it was 75 µM; with NCI-H460 it was 64.5 µM; with 786-0, 85.5 µM. Moreover, the GI50 turned out to be 0.05 µM in the data set with PC-3, 15.1 µM in data set [2], 71.3 µM in the data set on HT-29 and 5.6 µM in the data set with K562. Besides, the TGI is more than 100 µM in the data set on U-251; 98 µM in [4]; 98.3 µM in the data set on MCF7; more than 100 µM in [1]; 81 µM in the data set with NCI-H460; more than 100 µM with 786-0. The TGI in the data set on PC-3 is 0.7 µM; in data set [2], 83.6 µM; in the data set with HT-29 it was more than 100 µM; with K562, 66.2 µM; in the data set with Vero, more than 100 µM. Moreover, in [3], the GI50 at 48 h amounted to 74.6 µM.
On to `CC(=O)O[C@H]1C(=O)[C@@]2(C)[C@H]([C@H](OC(=O)c3ccccc3)[C@]3(O)C[C@H](OC(=O)[C@H](O)[C@@H](NC(=O)c4ccccc4)c4ccccc4)C(C)=C1C3(C)C)[C@]1(OC(C)=O)CO[C@@H]1C[C@@H]2O` [PACLITAXEL], for which the GI50 was 0.003 µM with U-251; 0.01 µM in [4]; 0.005 µM in the data set on MCF7; 0.04 µM in data set [1]; 0.1 µM in the data set with NCI-H460; 0.02 µM with 786-0. Further, the GI50 was less than 0.1 µM with PC-3, 0.2 µM in [2], 0.001 µM in the data set with HT-29 and 0.1 µM in the data set on K562. For the same compound, the TGI in the data set on U-251 stood at 0.1 µM; in [4] it was 0.5 µM; in the data set with MCF7, 0.4 µM; in data set [1], 0.4 µM; in the data set with NCI-H460, 0.08 µM; in the data set with 786-0 it was 0.8 µM. Besides, the TGI in the data set on PC-3 is less than 0.03 µM; in data set [2], less than 0.03 µM; in the data set with HT-29, less than 0.03 µM; in the data set on K562, 0.1 µM. This compound registered a GI50 at 48 h in data set [3] of 0.03 µM.

As a reminder, the GI50 is the concentration that inhibits growth by half. The TGI is the concentration giving total growth inhibition.
